Reference: ChEMBL document CHEMBL3352373, “Design and synthesis of 21-alkynylaryl pregnenolone derivatives and evaluation of their anticancer activity” (Bioorg Med Chem, 2014)
Active and inactive are the calls of the source. No cut-off for these calls is given here.

Tests used:
MCF7 [1] = assay: Cytotoxic activity against human MCF7 cells assessed as cell viability at 10 uM after 24 hrs by trypan blue exclusion method; assay type: functional; settings: MCF7, 24 h, read-out: Activity
How it was run: (§1)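 Trypan blue exclusion after 24 h compound exposure. Medium collected, attached cells trypsinized and pooled with it, then centrifuged at 1200 rpm for 5 min. Pellet resuspended in PBS with 0.2% trypan blue. 200–300 cells counted per experiment in three separate experiments. Viability is the percentage of viable cells over total cells, taken as the mean.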

A549 [2] = assay: Cytotoxic activity against human A549 cells after 48 hrs by MTT assay; assay type: functional, cell-based; settings: A549, 48 h
How it was run: (§2)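 MTT assay; log-phase cells seeded at 10^4 cells/well in DMEM, allowed to attach for 24 h at 37 °C, 5% CO2. Compounds dissolved in DMSO/water (1:1) and tested at 0.1–100 µM (1:2 serial dilutions), four replicates per condition. MTT at 0.5 mg/ml final added 4 h before end; dissolved in 0.1 N HCl/isopropanol, A545 read. Untreated cells as 100% growth, blank subtracted; IC50 as mean ± SD of 3–4 independent experiments.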

A-431 [3] = assay: Cytotoxic activity against human A431 cells after 24 hrs by MTT assay; assay type: functional, cell-based; settings: A-431, 24 h; how it was run: as §2
LNCaP [4] = assay: Cytotoxic activity against human LNCAP cells after 48 hrs by MTT assay; assay type: functional, cell-based; how it was run: as §2
[5] = Inhibition of PI3K/Akt signalling pathway in human HeLa cells at cytotoxic IC50 after 24 hrs by immunoblot; assay type: cell-based
How it was run: (§3)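 Cells dosed at their cytotoxic IC50 and lysed 24 h later (A431 also sampled over time) in ice-cold HEPES pH 7.5 buffer with phosphatase/protease inhibitors and 0.5% Triton X-100. 50 µg protein per lane on 10% SDS–PAGE, transferred to nitrocellulose, blocked in 5% milk/TBS-T. Probed overnight at 4 °C with anti-pAkt (Ser473; 1:1000) and β-actin loading control; HRP secondary, ECL detection. Untreated cells as control.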

HeLa [6] = assay: Cytotoxic activity against human HeLa cells after 48 hrs by MTT assay; assay type: functional, cell-based; how it was run: as §2
[7] = Inhibition of PI3K/Akt signalling pathway in human LNCAP cells at cytotoxic IC50 after 24 hrs by immunoblot; assay type: cell-based; how it was run: as §3
MCF7 [8] = assay: Cytotoxic activity against human MCF7 cells after 24 hrs by MTT assay; assay type: functional, cell-based; settings: MCF7, 24 h; how it was run: as §2
[9] = Inhibition of PI3K/Akt signalling pathway in human MCF7 cells at cytotoxic IC50 after 24 hrs by immunoblot; assay type: cell-based; how it was run: as §3
[10] = Inhibition of PI3K/Akt signalling pathway in human A431 cells at cytotoxic IC50 after 24 hrs by immunoblot; assay type: cell-based; settings: A-431; how it was run: as §3
A549 [11] = assay: Cytotoxic activity against human A549 cells after 24 hrs by MTT assay; assay type: functional, cell-based; settings: A549, 24 h; how it was run: as §2
LNCaP [12] = assay: Cytotoxic activity against human LNCAP cells assessed as cell viability at 10 uM after 24 hrs by trypan blue exclusion method; assay type: functional; settings: read-out: Activity; how it was run: as §1
HT-29 [13] = assay: Cytotoxic activity against human HT-29 cells after 24 hrs by MTT assay; assay type: functional, cell-based; settings: HT-29, 24 h; how it was run: as §2
HepG2 [14] = assay: Cytotoxic activity against human HepG2 cells after 48 hrs by MTT assay; assay type: functional, cell-based; settings: HepG2, 48 h; how it was run: as §2
A-431 [15] = assay: Cytotoxic activity against human A431 cells after 48 hrs by MTT assay; assay type: functional, cell-based; settings: A-431, 48 h; how it was run: as §2
HepG2 [16] = assay: Cytotoxic activity against human HepG2 cells after 24 hrs by MTT assay; assay type: functional, cell-based; settings: HepG2, 24 h; how it was run: as §2
MCF7 [17] = assay: Cytotoxic activity against human MCF7 cells after 48 hrs by MTT assay; assay type: functional, cell-based; settings: MCF7, 48 h; how it was run: as §2
A-431 [18] = assay: Cytotoxic activity against human A431 cells assessed as cell viability at 5 uM after 24 hrs by trypan blue exclusion method; assay type: functional; settings: A-431, 24 h, read-out: Activity; how it was run: as §1
LNCaP [19] = assay: Cytotoxic activity against human LNCAP cells after 24 hrs by MTT assay; assay type: functional, cell-based; how it was run: as §2
HT-29 [20] = assay: Cytotoxic activity against human HT-29 cells after 48 hrs by MTT assay; assay type: functional, cell-based; settings: HT-29, 48 h; how it was run: as §2
HeLa [21] = assay: Cytotoxic activity against human HeLa cells after 24 hrs by MTT assay; assay type: functional, cell-based; how it was run: as §2
HeLa [22] = assay: Cytotoxic activity against human HeLa cells assessed as cell viability at 10 uM after 24 hrs by trypan blue exclusion method; assay type: functional; settings: read-out: Activity; how it was run: as §1
[23] = Inhibition of PI3K/Akt signalling pathway in human A431 cells at cytotoxic IC50 after 2 to 24 hrs by immunoblot; assay type: cell-based; settings: A-431, TDE = time-dependent effect; how it was run: as §3

Structure (SMILES) | viability at 10 µM (MCF7 [1]) [%] | IC50 (A549 [2]) [µM] | IC50 (A-431 [3]) [µM] | IC50 (LNCaP [4]) [µM] | IC50 (HeLa [6]) [µM] | IC50 (MCF7 [8]) [µM] | inhibition [10] | IC50 (A549 [11]) [µM] | viability at 10 µM (LNCaP [12]) [%] | IC50 (HT-29 [13]) [µM] | IC50 (HepG2 [14]) [µM] | IC50 (A-431 [15]) [µM] | IC50 (HepG2 [16]) [µM] | IC50 (MCF7 [17]) [µM] | viability at 5 µM (A-431 [18]) [%] | IC50 (LNCaP [19]) [µM] | IC50 (HT-29 [20]) [µM] | IC50 (HeLa [21]) [µM] | viability at 10 µM (HeLa [22]) [%] | other results
C[C@]12CC[C@H]3[C@@H](CC=C4C[C@@H](O)CC[C@@]43C)[C@@H]1CC[C@@H]2C(=O)C#Cc1ccccc1C(F)(F)F | 18.9 | 6.3 | 4.21 | 5.44 | 3.85 | 13.5 | Active | 15.8 | 0 | 24.6 | 12.6 | 1.78 | 38.4 | 4.42 | 0 | 7.9 | 9.87 | 13.8 | 70.8 | inhibition [5]: Active; inhibition [7]: Active; inhibition [9]: Active
COc1ccc(C#CC(=O)[C@H]2CC[C@H]3[C@@H]4CC=C5C[C@@H](O)CC[C@]5(C)[C@H]4CC[C@]23C)c(C)c1 |  | 30.5 | 44.1 | 30.8 | 23.6 | 44.1 |  | 44.3 |  | 48.4 | 45.7 | 13.7 | > 50 | 18.8 |  | 41.7 | 22.7 | > 50 |  | 
C[C@]12CC[C@H](O)CC1=CC[C@@H]1[C@@H]2CC[C@]2(C)C(=O)CC[C@@H]12 [PRASTERONE] |  | 47.8 | > 50 | > 50 | > 50 | > 50 |  | 47.8 |  | > 50 | > 50 | > 50 | > 50 | > 50 |  | > 50 | > 50 | > 50 |  | 
COc1ccc(C#CC(=O)[C@H]2CC[C@H]3[C@@H]4CC=C5C[C@@H](O)CC[C@]5(C)[C@H]4CC[C@]23C)cc1 |  | > 50 | > 50 | 47.6 | 26.7 | > 50 |  | > 50 |  | > 50 | > 50 | > 50 | > 50 | > 50 |  | > 50 | > 50 | > 50 |  | 
C[C@]12CC[C@H]3[C@@H](CC=C4C[C@@H](O)CC[C@@]43C)[C@@H]1CC[C@@H]2C(=O)C#Cc1cccc(C(F)(F)F)c1 | 94.2 | 20.7 | 2.28 | 17.4 | 8.34 | 31.4 | Active | 29.3 | 92.1 | > 50 | 16.4 | 0.54 | 45.7 | 18.6 | 0 | 26.2 | 26.4 | 25.1 | 92.5 | inhibition [23]: tde
Cc1cc(C)c(C#CC(=O)[C@H]2CC[C@H]3[C@@H]4CC=C5C[C@@H](O)CC[C@]5(C)[C@H]4CC[C@]23C)cc1C |  | > 50 | 39.3 | 46.2 | 32.4 | 39 |  | > 50 |  | > 50 | 48.6 | 12.5 | > 50 | 7.78 |  | > 50 | > 50 | > 50 |  | 
Cc1cc(C#CC(=O)[C@H]2CC[C@H]3[C@@H]4CC=C5C[C@@H](O)CC[C@]5(C)[C@H]4CC[C@]23C)ccc1F |  | 28.2 | > 50 | 38.4 | > 50 | 17.6 |  | 40.1 |  | > 50 | > 50 | > 50 | > 50 | 11.3 |  | > 50 | 26.7 | > 50 |  | 
C[C@]12CC[C@H]3[C@@H](CC=C4C[C@@H](O)CC[C@@]43C)[C@@H]1CC[C@@H]2C(=O)C#Cc1cccc(F)c1 |  | 24.9 | > 50 | 9.48 | 6.44 | 28.4 |  | > 50 |  | > 50 | > 50 | 45.3 | > 50 | 14.7 |  | 14.7 | 28.6 | 21.4 |  | 
C#Cc1cccc(C#CC(=O)[C@H]2CC[C@H]3[C@@H]4CC=C5C[C@@H](O)CC[C@]5(C)[C@H]4CC[C@]23C)c1 | 0 | 20.2 | 4.85 | 16.9 | > 50 | 11.2 | Active | > 50 | 90.3 | > 50 | 17.9 | 1.52 | 42.6 | 5.15 | 0 | 19.1 | > 50 | > 50 | 93.2 | inhibition [9]: Active
C[C@]12CC[C@H]3[C@@H](CC=C4C[C@@H](O)CC[C@@]43C)[C@@H]1CC[C@@H]2C(=O)C#Cc1ccc(F)cc1 | 90.4 | 40.6 | 7.16 | 10.8 | 43.7 | > 50 | Active | > 50 | 25.6 | > 50 | > 50 | 2.18 | > 50 | > 50 | 28.6 | 12.4 | 44.7 | > 50 | 98.4 | 
